The structures appear in SMILES notation. Activity calls are given as the source filed them. The rule behind the calls is not given here.

For test [1], the system named is MDA-MB-435. In words: Cytotoxicity against human MDA-MB-435 cells assessed as reduction in cell viability at 50 uM by cell titer 96 aqueous one solution cell proliferation assay. The format is functional, cell-based.
The test system of the next test is MDA-MB-231. In words: Cytotoxicity against human MDA-MB-231 cells assessed as reduction in cell viability at 50 uM by cell titer 96 aqueous one solution cell proliferation assay. Type of test: functional, cell-based.
The subject of test [2] is OVCAR-3. In words: Cytotoxicity against human OVCAR3 cells assessed as reduction in cell viability at 50 uM by cell titer 96 aqueous one solution cell proliferation assay. The format is functional, cell-based.
Another test deals with Nannizzia gypsea. The test is described as follows: Antifungal activity against Microsporum gypseum at 25 ug/disc incubated for 5 days by agar disk diffusion method. Type of test: functional. As to conditions: 120 h, read-out: DIZ. Put shortly:
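Conidia of M. gypseum, kept on Sabouraud dextrose agar, were harvested in sterile water and adjusted to 0.5–1.0 OD at 600 nm (~10^5 cells/mL). The suspension was seeded onto Mueller-Hinton agar with 2% glucose and 0.5 µg/ml methylene blue. Compounds in DMSO were loaded at 25 µg per 6 mm paper disk. Inhibition-zone diameters (mm) were read after 5 d, as mean ± SD of four replicates.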
On the technique in general: A growth-free zone around the sample is the usual read-out of agar diffusion tests.

For test [3], the system named is MDA-MB-435. In words: Cytotoxicity against human MDA-MB-435 cells assessed as reduction in cell viability by cell titer 96 aqueous one solution cell proliferation assay. The format is functional, cell-based. Summed up: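 Cells were grown in RPMI 1640 with 10% FBS and penicillin/streptomycin at 37°C under 5% CO2. Log-phase cells were trypsinized, washed twice, seeded at 5,000 per well and incubated overnight. Compounds were added at final 20, 4, 0.8, 0.16 and 0.032 µM in 0.5% DMSO and incubated for 72 h at 37 °C. Viability was read by MTS-type absorbance assay as % survival versus DMSO control. Vinblastine served as positive control.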

A further test deals with Huh7.5.1. The test is described as follows: Cytotoxicity against human Huh7.5.1 cells assessed as reduction in cell viability by ATPlite assay. As to conditions: Huh-7.5.1.
For test [4], the system named is OVCAR-3. In words: Cytotoxicity against human OVCAR3 cells assessed as reduction in cell viability by cell titer 96 aqueous one solution cell proliferation assay. The format is functional, cell-based.

Consider `COC1=CC(=O)C[C@@H](C)[C@]12Oc1cc(OC)cc(OC)c1C2=O`, for which the outcome in the test with MDA-MB-435 [1], in the test with MDA-MB-231 and in the test with OVCAR-3 [2] was inactive. Besides, the zone of inhibition at 25 µg/disc with Nannizzia gypsea is 0 mm.
As for `COC1=CC(=O)[C@H](O)[C@@H](C)[C@]12Oc1cc(OC)c(F)c(OC)c1C2=O`, the result with MDA-MB-435 [1], in the test with MDA-MB-231 and in the test on OVCAR-3 [2] was inactive. Also, in the test with Nannizzia gypsea, the zone of inhibition at 25 µg/disc turned out to be 0 mm.
Regarding `COC1=CC(=O)[C@H](O)[C@@H](C)[C@]12Oc1cc(OC)cc(OC)c1C2=O`, the result in the test on MDA-MB-435 [1], with MDA-MB-231 and with OVCAR-3 [2] was inactive. In addition, the zone of inhibition at 25 µg/disc with Nannizzia gypsea came out at 0 mm.
`COC1=CC(=O)C[C@@H](C)[C@]12Oc1c(F)c(OC)cc(OC)c1C2=O`: the figures for the IC50 with MDA-MB-435 [3] and with Huh7.5.1 were 22 µM and 10 to 25 µM, respectively. The outcome with MDA-MB-231 and in the test with OVCAR-3 [2] was inactive. The zone of inhibition at 25 µg/disc with Nannizzia gypsea was 34 mm.
`COC1=CC(=O)C[C@@H](C)[C@]12Oc1c(Cl)c(O)cc(OC)c1C2=O`: the result in the test with MDA-MB-435 [1], in the test on MDA-MB-231 and with OVCAR-3 [2] was inactive. In addition, the zone of inhibition at 25 µg/disc in the test on Nannizzia gypsea is 0 mm.
For the compound `COC1=CC(=O)C[C@@H](C)[C@]12Oc1cc(O)cc(OC)c1C2=O`, the result in the test on MDA-MB-435 [1], with MDA-MB-231 and in the test with OVCAR-3 [2] was inactive. Also, the zone of inhibition at 25 µg/disc in the test with Nannizzia gypsea is 0 mm.
As for `COC1=CC(=O)[C@H](O)[C@@H](C)[C@]12Oc1c(F)c(OC)cc(OC)c1C2=O`, the outcome with MDA-MB-435 [1], with MDA-MB-231 and in the test with OVCAR-3 [2] was inactive. Also, the zone of inhibition at 25 µg/disc in the test on Nannizzia gypsea was found to be 0 mm.
For `COC1=CC(=O)C2=C(O[C@]3(C2=O)C(OC)=CC(=O)C[C@H]3C)C1(F)Cl` (mixture of isomers), the outcome in the test with MDA-MB-435 [1], in the test with MDA-MB-231 and in the test with OVCAR-3 [2] was inactive. Also, the zone of inhibition at 25 µg/disc in the test with Nannizzia gypsea was determined as 0 mm.
For `COC1=CC(=O)C[C@@H](C)[C@]12Oc1c(Cl)c(OC)c(F)c(OC)c1C2=O`, the result with MDA-MB-435 [1], in the test with MDA-MB-231 and in the test with OVCAR-3 [2] was inactive. For the same compound, the zone of inhibition at 25 µg/disc in the test on Nannizzia gypsea came to 23 mm.
Regarding `COC1=CC(=O)C[C@@H](C)[C@]12Oc1cc(OC)c(F)c(OC)c1C2=O`, the outcome with MDA-MB-435 [1], in the test on MDA-MB-231 and with OVCAR-3 [2] was inactive. Besides, the zone of inhibition at 25 µg/disc in the test on Nannizzia gypsea was found to be 0 mm.
Take `COC1=CC(=O)[C@H](O)[C@@H](C)[C@]12Oc1c(Cl)c(OC)cc(OC)c1C2=O`: the outcome in the test with MDA-MB-435 [1], in the test on MDA-MB-231 and with OVCAR-3 [2] was inactive. Further, the zone of inhibition at 25 µg/disc with Nannizzia gypsea came out at 0 mm.
As to `COC1=CC(=O)C[C@@H](C)[C@]12Oc1c(Cl)c(OC)cc(OC)c1C2=O` [GRISEOFULVIN], the IC50 in the test on MDA-MB-435 [3] was 6.4 µM; in the test with OVCAR-3 [4] it was 48.5 µM; with Huh7.5.1, 10 to 25 µM. In addition, the result with MDA-MB-231 was inactive. Besides, in the test on Nannizzia gypsea, the zone of inhibition at 25 µg/disc was found to be 35 mm.

What is called IC50 is the concentration that inhibits the measured activity by half.
